Measured values as given in ChEMBL document CHEMBL5154945, “Discovery and Optimization of Pyrrolopyrimidine Derivatives as Selective Disruptors of the Perinucleolar Compartment, a Marker of Tumor Progression toward Metastasis” (J Med Chem, 2022).

Legend:
SF-539 = assay: Anticancer activity against human SF-539 cells assessed as cell growth inhibition; format: functional, cell-based; conditions: dose 1-100 µM, DDE = dose-dependent effect
RPMI-8226 = assay: Anticancer activity against human RPMI-8226 cells assessed as cell growth inhibition; format: functional, cell-based; conditions: dose 1-100 µM, DDE = dose-dependent effect
NCI/ADR-RES = assay: Anticancer activity against human NCI/ADR-RES cells assessed as cell growth inhibition; format: functional, cell-based; conditions: dose 1-100 µM, DDE = dose-dependent effect
K562 = assay: Anticancer activity against human K562 cells assessed as cell growth inhibition; format: functional, cell-based; conditions: dose 1-100 µM, DDE = dose-dependent effect
BT-549 = assay: Anticancer activity against human BT-549 cells assessed as cell growth inhibition; format: functional, cell-based; conditions: dose 1-100 µM, DDE = dose-dependent effect
HL-60(TB) = assay: Anticancer activity against human HL-60(TB) cells assessed as cell growth inhibition; format: functional, cell-based; conditions: dose 1-100 µM, DDE = dose-dependent effect
ACHN = assay: Anticancer activity against human ACHN cells assessed as cell growth inhibition; format: functional, cell-based; conditions: dose 1-100 µM, DDE = dose-dependent effect
Malme-3M = assay: Anticancer activity against human Malme-3M cells assessed as cell growth inhibition; format: functional, cell-based; conditions: dose 1-100 µM, DDE = dose-dependent effect
UACC-62 = assay: Anticancer activity against human UACC-62 cells assessed as cell growth inhibition; format: functional, cell-based; conditions: dose 1-100 µM, DDE = dose-dependent effect
UO-31 = assay: Anticancer activity against human UO-31 cells assessed as cell growth inhibition; format: functional, cell-based; conditions: dose 1-100 µM, DDE = dose-dependent effect
MDA-MB-468 = assay: Anticancer activity against human MDA-MB-468 cells assessed as cell growth inhibition; format: functional, cell-based; conditions: dose 1-100 µM, DDE = dose-dependent effect
OVCAR-5 = assay: Anticancer activity against human OVCAR-5 cells assessed as cell growth inhibition; format: functional, cell-based; conditions: dose 1-100 µM, DDE = dose-dependent effect
M14 = assay: Anticancer activity against human M14 cells assessed as cell growth inhibition; format: functional, cell-based; conditions: dose 1-100 µM, DDE = dose-dependent effect
PC-3M [1] = assay: Antiproliferative activity against human PC-3M cells expressing PTB/GFP fusion protein assessed as reduction of nucleolar volume at 1 to 30 uM measured after 24 hrs by Nucleolar-id Green Detection based confocal microscopic analysis; format: functional, cell-based; conditions: dose 1-30 µM, DDE = dose-dependent effect
Procedure, shortened: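 PC-3M cells grown in RPMI 1640 with 10% FBS and penicillin/streptomycin, trypsinized at 70% confluence, and seeded at 2×10^5 cells/mL overnight at 37 °C, 5% CO₂. Medium replaced with compound or 1% DMSO for 24 h. Nucleoli stained with Nucleolar-ID Green and nuclei with Hoechst 33342, then imaged by confocal microscopy. Bright green objects in three images per condition normalized to nuclei count; vehicle set to 100.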

NCI-H322M = assay: Anticancer activity against human NCI-H322M cells assessed as cell growth inhibition; format: functional, cell-based; conditions: dose 1-100 µM, DDE = dose-dependent effect
OVCAR-3 = assay: Anticancer activity against human OVCAR-3 cells assessed as cell growth inhibition; format: functional, cell-based; conditions: dose 1-100 µM, DDE = dose-dependent effect
PC-3M [2] = assay: Antiproliferative activity against human PC-3M cells expressing PTB/GFP fusion protein assessed as cell growth inhibition at < 100 nM and measured every four hrs for 130 hrs by IncuCyte zoom live cell analysis; format: functional, cell-based; conditions: DDE = dose-dependent effect
Procedure, shortened: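 PC3M cells stably expressing GFP-PTB, grown in DMEM with 10% FBS and 1% penicillin/streptomycin, seeded at 1.25×10^4 cells/ml in 384-well plates and left overnight at 37 °C, 5% CO2. Compound added in DMEM to give 11 final concentrations from 10 nM to 20 μM. Brightfield images were taken every 4 h for about 130 h and scored as percent confluence.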

OVCAR-8 = assay: Anticancer activity against human OVCAR-8 cells assessed as cell growth inhibition; format: functional, cell-based; conditions: dose 1-100 µM, DDE = dose-dependent effect
SW-620 = assay: Anticancer activity against human SW-620 cells assessed as cell growth inhibition; format: functional, cell-based; conditions: dose 1-100 µM, DDE = dose-dependent effect
SK-MEL-2 = assay: Anticancer activity against human SK-MEL-2 cells assessed as cell growth inhibition; format: functional, cell-based; conditions: dose 1-100 µM, DDE = dose-dependent effect
HCC 2998 = assay: Anticancer activity against human HCC 2998 cells assessed as cell growth inhibition; format: functional, cell-based; conditions: dose 1-100 µM, DDE = dose-dependent effect
IGROV-1 = assay: Anticancer activity against human IGROV-1 cells assessed as cell growth inhibition; format: functional, cell-based; conditions: dose 1-100 µM, DDE = dose-dependent effect
MCF7 = assay: Anticancer activity against human MCF7 cells assessed as cell growth inhibition; format: functional, cell-based; conditions: dose 1-100 µM, DDE = dose-dependent effect
SR = assay: Anticancer activity against human SR cells assessed as cell growth inhibition; format: functional, cell-based; conditions: dose 1-100 µM, DDE = dose-dependent effect
T47D = assay: Anticancer activity against human T47D cells assessed as cell growth inhibition; format: functional, cell-based; conditions: dose 1-100 µM, DDE = dose-dependent effect
DU-145 = assay: Anticancer activity against human DU-145 cells assessed as cell growth inhibition; format: functional, cell-based; conditions: dose 1-100 µM, DDE = dose-dependent effect
NCI-H226 = assay: Anticancer activity against human NCI-H226 cells assessed as cell growth inhibition; format: functional, cell-based; conditions: dose 1-100 µM, DDE = dose-dependent effect
NCI-H23 = assay: Anticancer activity against human NCI-H23 cells assessed as cell growth inhibition; format: functional, cell-based; conditions: dose 1-100 µM, DDE = dose-dependent effect
RXF 393 = assay: Anticancer activity against human RXF 393 cells assessed as cell growth inhibition; format: functional, cell-based; conditions: dose 1-100 µM, DDE = dose-dependent effect
SK-MEL-5 = assay: Anticancer activity against human SK-MEL-5 cells assessed as cell growth inhibition; format: functional, cell-based; conditions: dose 1-100 µM, DDE = dose-dependent effect
KM12 = assay: Anticancer activity against human KM12 cells assessed as cell growth inhibition; format: functional, cell-based; conditions: dose 1-100 µM, DDE = dose-dependent effect
SK-OV-3 = assay: Anticancer activity against human SK-OV-3 cells assessed as cell growth inhibition; format: functional, cell-based; conditions: dose 1-100 µM, DDE = dose-dependent effect
SNB-75 = assay: Anticancer activity against human SNB-75 cells assessed as cell growth inhibition; format: functional, cell-based; conditions: dose 1-100 µM, DDE = dose-dependent effect
A549 = assay: Anticancer activity against human A549 cells assessed as cell growth inhibition; format: functional, cell-based; conditions: dose 1-100 µM, DDE = dose-dependent effect
NCI-H522 = assay: Anticancer activity against human NCI-H522 cells assessed as cell growth inhibition; format: functional, cell-based; conditions: dose 1-100 µM, DDE = dose-dependent effect
SF-295 = assay: Anticancer activity against human SF-295 cells assessed as cell growth inhibition; format: functional, cell-based; conditions: dose 1-100 µM, DDE = dose-dependent effect
CCRF-CEM = assay: Anticancer activity against human CCRF-CEM cells assessed as cell growth inhibition; format: functional, cell-based; conditions: dose 1-100 µM, DDE = dose-dependent effect
CAKI-1 = assay: Anticancer activity against human CAKI-1 cells assessed as cell growth inhibition; format: functional, cell-based; conditions: dose 1-100 µM, DDE = dose-dependent effect
U-251 = assay: Anticancer activity against human U-251 cells assessed as cell growth inhibition; format: functional, cell-based; conditions: dose 1-100 µM, DDE = dose-dependent effect
SN12C = assay: Anticancer activity against human SN12C cells assessed as cell growth inhibition; format: functional, cell-based; conditions: dose 1-100 µM, DDE = dose-dependent effect
SF-268 = assay: Anticancer activity against human SF-268 cells assessed as cell growth inhibition; format: functional, cell-based; conditions: dose 1-100 µM, DDE = dose-dependent effect
HCT-15 = assay: Anticancer activity against human HCT-15 cells assessed as cell growth inhibition; format: functional, cell-based; conditions: dose 1-100 µM, DDE = dose-dependent effect
OVCAR-4 = assay: Anticancer activity against human OVCAR-4 cells assessed as cell growth inhibition; format: functional, cell-based; conditions: dose 1-100 µM, DDE = dose-dependent effect
SNB-19 = assay: Anticancer activity against human SNB-19 cells assessed as cell growth inhibition; format: functional, cell-based; conditions: dose 1-100 µM, DDE = dose-dependent effect
LOX IMVI = assay: Anticancer activity against human LOX IMVI cells assessed as cell growth inhibition; format: functional, cell-based; conditions: dose 1-100 µM, DDE = dose-dependent effect
786-0 = assay: Anticancer activity against human 786-0 cells assessed as cell growth inhibition; format: functional, cell-based; conditions: dose 1-100 µM, DDE = dose-dependent effect
MDA-MB-435 = assay: Anticancer activity against human MDA-MB-435 cells assessed as cell growth inhibition; format: functional, cell-based; conditions: dose 1-100 µM, DDE = dose-dependent effect
MDA-MB-231 = assay: Anticancer activity against human MDA-MB-231 cells assessed as cell growth inhibition; format: functional, cell-based; conditions: dose 1-100 µM, DDE = dose-dependent effect
EKVX = assay: Anticancer activity against human EKVX cells assessed as cell growth inhibition; format: functional, cell-based; conditions: dose 1-100 µM, DDE = dose-dependent effect
HCT-116 = assay: Anticancer activity against human HCT-116 cells assessed as cell growth inhibition; format: functional, cell-based; conditions: dose 1-100 µM, DDE = dose-dependent effect
Hs-578T = assay: Anticancer activity against human Hs-578T cells assessed as cell growth inhibition; format: functional, cell-based; conditions: dose 1-100 µM, DDE = dose-dependent effect
COLO 205 = assay: Anticancer activity against human COLO 205 cells assessed as cell growth inhibition; format: functional, cell-based; conditions: dose 1-100 µM, DDE = dose-dependent effect
NCI-H460 = assay: Anticancer activity against human NCI-H460 cells assessed as cell growth inhibition; format: functional, cell-based; conditions: dose 1-100 µM, DDE = dose-dependent effect
HT-29 = assay: Anticancer activity against human HT-29 cells assessed as cell growth inhibition; format: functional, cell-based; conditions: dose 1-100 µM, DDE = dose-dependent effect
PC-3M [3] = assay: Cytotoxicity against human PC-3M cells expressing PTB/GFP fusion protein assessed as reduction in ATP level at 20 uM and measured after 24 to 48 hrs by ATPlite luminescence assay; format: toxicity, cell-based; conditions: time 24-48 hrs
A498 = assay: Anticancer activity against human A498 cells assessed as cell growth inhibition; format: functional, cell-based; conditions: dose 1-100 µM, DDE = dose-dependent effect
MOLT-4 = assay: Anticancer activity against human MOLT-4 cells assessed as cell growth inhibition; format: functional, cell-based; conditions: dose 1-100 µM, DDE = dose-dependent effect
SK-MEL-28 = assay: Anticancer activity against human SK-MEL-28 cells assessed as cell growth inhibition; format: functional, cell-based; conditions: dose 1-100 µM, DDE = dose-dependent effect
UACC-257 = assay: Anticancer activity against human UACC-257 cells assessed as cell growth inhibition; format: functional, cell-based; conditions: dose 1-100 µM, DDE = dose-dependent effect
PC-3 = assay: Anticancer activity against human PC-3 cells assessed as cell growth inhibition; format: functional, cell-based; conditions: dose 1-100 µM, DDE = dose-dependent effect
HOP-62 = assay: Anticancer activity against human HOP-62 cells assessed as cell growth inhibition; format: functional, cell-based; conditions: dose 1-100 µM, DDE = dose-dependent effect
TK-10 = assay: Anticancer activity against human TK-10 cells assessed as cell growth inhibition; format: functional, cell-based; conditions: dose 1-100 µM, DDE = dose-dependent effect

SMILES: N=c1c2c(-c3ccccc3)c(-c3ccccc3)n(Cc3ccccc3)c2ncn1CCCO
- Activity (SF-539): Dde
- Activity (RPMI-8226): Dde
- Activity (NCI/ADR-RES): Dde
- Activity (K562): Dde
- Activity (BT-549): Dde
- Activity (HL-60(TB)): Dde
- Activity (ACHN): Dde
- Activity (Malme-3M): Dde
- Activity (UACC-62): Dde
- Activity (UO-31): Dde
- Activity (MDA-MB-468): Dde
- Activity (OVCAR-5): Dde
- Activity (M14): Dde
- Activity (PC-3M [1]): Dde
- Activity (NCI-H322M): Dde
- Activity (OVCAR-3): Dde
- Activity (PC-3M [2]): Dde
- Activity (OVCAR-8): Dde
- Activity (SW-620): Dde
- Activity (SK-MEL-2): Dde
- Activity (HCC 2998): Dde
- Activity (IGROV-1): Dde
- Activity (MCF7): Dde
- Activity (SR): Dde
- Activity (T47D): Dde
- Activity (DU-145): Dde
- Activity (NCI-H226): Dde
- Activity (NCI-H23): Dde
- Activity (RXF 393): Dde
- Activity (SK-MEL-5): Dde
- Activity (KM12): Dde
- Activity (SK-OV-3): Dde
- Activity (SNB-75): Dde
- Activity (A549): Dde
- Activity (NCI-H522): Dde
- Activity (SF-295): Dde
- Activity (CCRF-CEM): Dde
- Activity (CAKI-1): Dde
- Activity (U-251): Dde
- Activity (SN12C): Dde
- Activity (SF-268): Dde
- Activity (HCT-15): Dde
- Activity (OVCAR-4): Dde
- Activity (SNB-19): Dde
- Activity (LOX IMVI): Dde
- Activity (786-0): Dde
- Activity (MDA-MB-435): Dde
- Activity (MDA-MB-231): Dde
- Activity (EKVX): Dde
- Activity (HCT-116): Dde
- Activity (Hs-578T): Dde
- Activity (COLO 205): Dde
- Activity (NCI-H460): Dde
- Activity (HT-29): Dde
- Activity (PC-3M [3]): Toxic
- Activity (A498): Dde
- Activity (MOLT-4): Dde
- Activity (SK-MEL-28): Dde
- Activity (UACC-257): Dde
- Activity (PC-3): Dde
- Activity (HOP-62): Dde
- Activity (TK-10): Dde
